The test system of data set [1] is PC-12. Nature of the data set: Neuroprotective activity against 12.5 mM glutamate-induced toxicity in rat PC12 cells assessed as cell viability at 10 uM after 24 hrs by MTT assay. Type of data set: functional, cell-based. The gist of the method: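 Concentration-response run in PC12 cells co-exposed 24 h to 12.5 mM glutamate and compound at 0.1, 1, 5, 10, 15 or 20 μM. Viability by MTT (4 h at 37 °C, formazan in DMSO, A570), relative to untreated control; mean ± SD, n = 6.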

The subject of data set [2] is PC-12. Nature of the data set: Cytotoxicity against rat PC12 cells assessed as decrease in cell viability at 20 uM after 24 hrs by MTT assay. The data set is classed as cell-based. The settings on record: pc-12, 24 h. The essentials:
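PC12 cells grown in DMEM with 10% FBS at 37 °C and 5% CO2, seeded at 10 000 cells/well and cultured 24 h. Compound added at 20 μM without glutamate (DMSO stock at 1000× final). Then MTT (5 mg/mL stock) added for 4 h at 37 °C, formazan dissolved in DMSO, and A570 read. Viability given as % of untreated control.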

The subject of data set [3] is PC-12. Nature of the data set: cells. The following applies: Rattus norvegicus, PC-12, 24 h.
The test system of data set [4] is PC-12. Nature of the data set: Neuroprotective activity against 12.5 mM glutamate-induced apoptosis in rat PC12 cells assessed as early apoptotic cells at 0.1 uM after 24 hrs by Annexin V-FITC/propidium iodide staining based flow cytometry (reference value: 1.04%). Type of data set: functional.
For data set [5], the system named is PC-12. Nature of the data set: Neuroprotective activity against 12.5 mM glutamate-induced apoptosis in rat PC12 cells assessed as late apoptotic cells at 0.1 uM after 24 hrs by Annexin V-FITC/propidium iodide staining based flow cytometry (reference value: 45.53%). Type of data set: functional.
Data set [6] concerns PC-12. Nature of the data set: Neuroprotective activity against 12.5 mM glutamate-induced apoptosis in rat PC12 cells assessed as early apoptotic cells at 1 uM after 24 hrs by Annexin V-FITC/propidium iodide staining based flow cytometry (reference value: 1.04%). Type of data set: functional.
In data set [7] the test system is PC-12. Nature of the data set: Neuroprotective activity against 12.5 mM glutamate-induced apoptosis in rat PC12 cells assessed as late apoptotic cells at 1 uM after 24 hrs by Annexin V-FITC/propidium iodide staining based flow cytometry (reference value: 45.53%). The data set is classed as functional.
Data set [8] deals with PC-12. Nature of the data set: Neuroprotective activity against 12.5 mM glutamate-induced apoptosis in rat PC12 cells assessed as early apoptotic cells at 10 uM after 24 hrs by Annexin V-FITC/propidium iodide staining based flow cytometry (reference value: 1.04%). The data set is classed as functional.
Data set [9] concerns PC-12. Nature of the data set: Neuroprotective activity against 12.5 mM glutamate-induced apoptosis in rat PC12 cells assessed as late apoptotic cells at 10 uM after 24 hrs by Annexin V-FITC/propidium iodide staining based flow cytometry (reference value: 45.53%). The data set is classed as functional.
The subject of data set [10] is PC-12. Nature of the data set: Induction of apoptosis in rat PC12 cells assessed as early apoptotic cells at 10 uM after 24 hrs by Annexin V-FITC/propidium iodide staining based flow cytometry (reference value: 1.04%). Type of data set: cell-based. The following applies: pc-12, 24 h.
Data set [11] concerns PC-12. Nature of the data set: Induction of apoptosis in rat PC12 cells assessed as late apoptotic cells at 10 uM after 24 hrs by Annexin V-FITC/propidium iodide staining based flow cytometry (reference value: 45.53%). Type of data set: cell-based. The following applies: pc-12, 24 h.
In data set [12] the test system is PC-12. Nature of the data set: Neuroprotective activity against 12.5 mM glutamate-induced apoptosis in rat PC12 cells assessed as decrease in caspase 3 level after 24 hrs by chemiluminescence based Western blot analysis. The data set is classed as functional, cell-based. The essentials:
(§1)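 PC12 cells exposed 24 h to compound at 0.1, 1 or 10 μM, with or without 12.5 mM glutamate. Protein extracted in lysis buffer and quantified by BCA. Equal amounts run on 12% SDS-PAGE, blotted to nitrocellulose, blocked in 5% nonfat milk, then primary antibodies overnight at 4 °C and HRP secondaries. Cytochrome c measured in the cytosolic fraction. Mean ± SD, n = 3.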

Data set [13] deals with PC-12. Nature of the data set: Neuroprotective activity against 12.5 mM glutamate-induced apoptosis in rat PC12 cells assessed as decrease in caspase 9 level after 24 hrs by chemiluminescence based Western blot analysis. The data set is classed as functional, cell-based. The essentials: as §1
For data set [14], the system named is PC-12. Nature of the data set: Neuroprotective activity against 12.5 mM glutamate-induced apoptosis in rat PC12 cells assessed as increase in Bcl-2 level at 0.1 to 10 uM after 24 hrs by chemiluminescence based Western blot analysis. The data set is classed as functional, cell-based. The gist of the method:
as §1

Data set [15] has as its system PC-12. Nature of the data set: Neuroprotective activity against 12.5 mM glutamate-induced apoptosis in rat PC12 cells assessed as decrease in Bax level at 0.1 to 10 uM after 24 hrs by chemiluminescence based Western blot analysis. The data set is classed as functional, cell-based. The gist of the method: as §1
The test system of data set [16] is PC-12. Nature of the data set: Neuroprotective activity against 12.5 mM glutamate-induced apoptosis in rat PC12 cells assessed as decrease in cytochrome c level at 0.1 to 10 uM after 24 hrs by chemiluminescence based Western blot analysis. Type of data set: functional, cell-based. The essentials:
as §1

Data set [17] deals with PC-12. Nature of the data set: Neuroprotective activity against 12.5 mM glutamate-induced toxicity in rat PC12 cells assessed as cell viability at 0.1 uM after 24 hrs by MTT assay.

The source made the active and inactive calls. No cut-off for these calls is given here.

For the molecule `CCCCCCCCC/C=C\CC/C=C/[C@@H](O)[C@H](CO[C@@H]1O[C@H](CO)[C@@H](O)[C@H](O)[C@H]1O)NC(=O)[C@H](O)CCCCCCCCCCCCCCCCCC`, the outcome with PC-12 [1] was Active. Further, the Activity result in the data set with PC-12 [2] was “Non-Toxic”. The response with PC-12 [3] was half-maximal at 12 µM (EC50).
Taken in the same sequence, the figures for `CCCCCCCCC/C=C/CC/C=C/[C@@H](O)[C@H](CO[C@@H]1O[C@H](CO)[C@@H](O)[C@H](O)[C@H]1O)NC(=O)[C@H](O)CCCCCCCCCCCCCCCCCC` were “Active”, “Non-Toxic” and 12.4 µM.
Taken in the same sequence, the figures for `CCCCCCCCC/C=C\CC/C=C/[C@@H](O)[C@H](CO[C@@H]1O[C@H](CO)[C@@H](O)[C@H](O)[C@H]1O)NC(=O)[C@H](O)CCCCCCCCCCCCCCCCCCC` were “Active”, “Non-Toxic” and 8.9 µM.
Taken in the same sequence, the figures for `CCCCCCCCC/C=C/CC/C=C/[C@@H](O)[C@H](CO[C@@H]1O[C@H](CO)[C@@H](O)[C@H](O)[C@H]1O)NC(=O)[C@H](O)CCCCCCCCCCCCCC` were “Active”, “Non-Toxic” and 29.7 µM.
With `CCCCCCCCC/C=C\CC/C=C/[C@@H](O)[C@H](CO[C@@H]1O[C@H](CO)[C@@H](O)[C@H](O)[C@H]1O)NC(=O)[C@H](O)CCCCCCCCCCCCCC`, the outcome with PC-12 [1] was Active. The Activity result in the data set with PC-12 [2] was “Non-Toxic”. The EC50 with PC-12 [3] was determined as 27.1 µM.
Consider `CCCCCCCCC/C=C/CC/C=C/[C@@H](O)[C@H](CO[C@@H]1O[C@H](CO)[C@@H](O)[C@H](O)[C@H]1O)NC(=O)[C@H](O)CCCCCCCCCCCCCCCCCCCCCC`, for which the result with PC-12 [1] was Active. In addition, the Activity result in the data set with PC-12 [2] is recorded as “Non-Toxic”. The response in the data set on PC-12 [3] was half-maximal at 2.7 µM (EC50).
In turn, `CC1=NN(c2ccccc2)C(=O)C1` [EDARAVONE] came in with an EC50 in the data set on PC-12 [3] of 9.2 µM.
As to `CCCCCCCCC/C=C\CC/C=C/[C@@H](O)[C@H](CO[C@@H]1O[C@H](CO)[C@@H](O)[C@H](O)[C@H]1O)NC(=O)[C@H](O)CCCCCCCCCCCCCCCC`, the result with PC-12 [1] was Active. In addition, in the data set with PC-12 [2], the Activity result is recorded as “Non-Toxic”. Also, in the data set with PC-12 [3], a half-maximal response (EC50) required 20.1 µM.
Taken in the same sequence, the figures for `CCCCCCCCC/C=C/CC/C=C/[C@@H](O)[C@H](CO[C@@H]1O[C@H](CO)[C@@H](O)[C@H](O)[C@H]1O)NC(=O)[C@H](O)CCCCCCCCCCCCCCCCCCC` were “Active”, “Non-Toxic” and 8.8 µM.
Taken in the same sequence, the figures for `CCCCCCCCC/C=C\CC/C=C/[C@@H](O)[C@H](CO[C@@H]1O[C@H](CO)[C@@H](O)[C@H](O)[C@H]1O)NC(=O)[C@H](O)CCCCCCCCCCCCCCCCCCCC` were “Active”, “Non-Toxic” and 6.5 µM.
As for `CCCCCCCCC/C=C/CC/C=C/[C@@H](O)[C@H](CO[C@@H]1O[C@H](CO)[C@@H](O)[C@H](O)[C@H]1O)NC(=O)[C@H](O)CCCCCCCCCCCCCCCC`, the outcome in the data set on PC-12 [1] was Active. For the same molecule, the Activity entry in the data set with PC-12 [2] was “Non-Toxic”. In the data set on PC-12 [3], this molecule came in with an EC50 of 22.2 µM.
Taken in the same sequence, the figures for `CCCCCCCCC/C=C\CCC[C@@H](O)[C@@H](O)[C@H](CO[C@@H]1O[C@H](CO)[C@@H](O)[C@H](O)[C@H]1O)NC(=O)[C@H](O)CCCCCCCCCCCCCCCCCCCC` were “Active”, “Non-Toxic” and 6.6 µM.
Consider `CCCCCCCCC/C=C\CC/C=C/[C@@H](O)[C@H](CO[C@@H]1O[C@H](CO)[C@@H](O)[C@H](O)[C@H]1O)NC(=O)[C@H](O)CCCCCCCCCCCCCCCCCCCCCC`, for which the result with PC-12 [1], in the data set on PC-12 [14], in the data set on PC-12 [15], in the data set with PC-12 [16] and in the data set on PC-12 [17] was Active. The Activity result in the data set with PC-12 [2] is “Non-Toxic”; in the data set on PC-12 [4], 1.79%; with PC-12 [5], 30.63%; in the data set on PC-12 [6], 1.2%; in the data set with PC-12 [7] it was 22.38%; with PC-12 [8], 1.02%. The Activity with PC-12 [9] is 2.11%; in the data set with PC-12 [10], 0.62%; with PC-12 [11], 1.49%; with PC-12 [12], “Dose-dependent effect”; in the data set on PC-12 [13], “Dose-dependent effect”. The molecule also registered an EC50 with PC-12 [3] of 2.5 µM.
Consider `CCCCCCCCC/C=C/CC/C=C/[C@@H](O)[C@H](CO[C@@H]1O[C@H](CO)[C@@H](O)[C@H](O)[C@H]1O)NC(=O)[C@H](O)CCCCCCCCCCCCCCCCCCCC`, for which the outcome with PC-12 [1] was Active. For the same molecule, the Activity result in the data set with PC-12 [2] is “Non-Toxic”. Also, it took 6.9 µM to reach a half-maximal effect in the data set with PC-12 [3] (EC50).

(Values after ChEMBL document CHEMBL4190188, “Neuroprotective Activity of Cerebrosides from Typhonium giganteum by Regulating Caspase-3 and Bax/Bcl-2 Signaling Pathways in PC12 Cells” (J Nat Prod, 2017).)
